The inhibition is the percentage by which the read-out fell short of the control. One may read the pIC50 as the negative decadic logarithm of the IC50, by convention in mol/L. Read a low pIC50 as a high IC50.

Assay [1] has as its target T1, Lysophosphatidylserine lipase ABHD12 (Homo sapiens) (UniProt Q8N2K0).
T1 sequence (whole entry): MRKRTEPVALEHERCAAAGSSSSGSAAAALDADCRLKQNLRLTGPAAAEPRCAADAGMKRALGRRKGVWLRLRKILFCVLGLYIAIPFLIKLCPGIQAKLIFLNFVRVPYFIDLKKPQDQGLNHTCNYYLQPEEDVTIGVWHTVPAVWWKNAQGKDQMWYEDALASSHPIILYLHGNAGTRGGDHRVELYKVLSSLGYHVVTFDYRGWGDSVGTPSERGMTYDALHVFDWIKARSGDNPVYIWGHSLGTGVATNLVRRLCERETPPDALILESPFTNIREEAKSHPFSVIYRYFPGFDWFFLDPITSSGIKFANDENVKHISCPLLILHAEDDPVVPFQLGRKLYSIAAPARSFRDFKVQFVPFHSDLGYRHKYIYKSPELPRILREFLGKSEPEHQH
As to the kind of experiment: Inhibition of human ABHD12 expressed in HEK293 cells assessed as remaining enzyme activity at 1 uM pre-incubated for 10 mins before 2-AG substrate addition by HPLC method. The assay is classed as cell-based.

The target in assay [2] is T2, Fatty-acid amide hydrolase 1 (Homo sapiens) (UniProt O00519).
T2 sequence (whole entry): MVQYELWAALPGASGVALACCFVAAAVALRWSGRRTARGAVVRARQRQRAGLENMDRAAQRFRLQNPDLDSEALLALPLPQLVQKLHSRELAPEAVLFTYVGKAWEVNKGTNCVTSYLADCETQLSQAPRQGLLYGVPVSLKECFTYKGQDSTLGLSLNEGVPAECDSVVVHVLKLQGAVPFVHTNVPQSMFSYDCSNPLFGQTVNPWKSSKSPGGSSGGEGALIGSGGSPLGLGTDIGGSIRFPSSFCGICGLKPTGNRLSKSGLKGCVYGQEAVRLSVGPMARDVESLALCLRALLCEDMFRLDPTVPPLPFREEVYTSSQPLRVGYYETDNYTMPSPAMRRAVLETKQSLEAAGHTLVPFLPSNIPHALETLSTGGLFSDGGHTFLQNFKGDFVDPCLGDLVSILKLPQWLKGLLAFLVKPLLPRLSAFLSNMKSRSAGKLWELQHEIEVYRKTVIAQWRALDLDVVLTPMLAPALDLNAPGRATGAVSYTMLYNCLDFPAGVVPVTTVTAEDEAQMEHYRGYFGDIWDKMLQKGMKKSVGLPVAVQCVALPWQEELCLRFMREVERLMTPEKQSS
As to the kind of experiment: Inhibition of human FAAH expressed in COS7 cell membranes at 10 uM pre-incubated for 10 mins before [3H]-AEA substrate addition by liquid scintillation counting. Conditions: COS-7.

The target in assay [3] is T3, Monoglyceride lipase (Homo sapiens) (UniProt Q99685).
T3 sequence (whole entry): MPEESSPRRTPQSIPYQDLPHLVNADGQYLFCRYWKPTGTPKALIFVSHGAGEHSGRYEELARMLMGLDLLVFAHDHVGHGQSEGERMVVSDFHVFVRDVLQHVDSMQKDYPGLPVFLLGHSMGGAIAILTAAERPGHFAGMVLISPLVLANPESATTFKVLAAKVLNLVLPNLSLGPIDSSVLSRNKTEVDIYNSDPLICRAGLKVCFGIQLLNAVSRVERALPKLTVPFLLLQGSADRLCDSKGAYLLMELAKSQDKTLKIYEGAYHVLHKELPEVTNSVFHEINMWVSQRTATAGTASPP
As to the kind of experiment: Inhibition of human MAGL expressed in HEK293 cells at 10 uM pre-incubated for 10 mins before 2-AG substrate addition by HPLC method. In kind it is cell-based. The essentials: (§1)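 Lysates of hMAGL-overexpressing HEK293 cells in 50 mM Tris–HCl pH 7.4 with 1 mM EDTA. After a 10 min preincubation with inhibitor or DMSO, 2-AG was added (final 50 µM) and incubated 10 min at 37 °C. The reaction was stopped and samples centrifuged. Arachidonic acid formation and 2-AG depletion were measured by HPLC. Replicates as for the FAAH assay.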

Assay [4] has as its target T4, Monoacylglycerol lipase ABHD6 (Homo sapiens) (UniProt Q9BV23).
T4 sequence (whole entry): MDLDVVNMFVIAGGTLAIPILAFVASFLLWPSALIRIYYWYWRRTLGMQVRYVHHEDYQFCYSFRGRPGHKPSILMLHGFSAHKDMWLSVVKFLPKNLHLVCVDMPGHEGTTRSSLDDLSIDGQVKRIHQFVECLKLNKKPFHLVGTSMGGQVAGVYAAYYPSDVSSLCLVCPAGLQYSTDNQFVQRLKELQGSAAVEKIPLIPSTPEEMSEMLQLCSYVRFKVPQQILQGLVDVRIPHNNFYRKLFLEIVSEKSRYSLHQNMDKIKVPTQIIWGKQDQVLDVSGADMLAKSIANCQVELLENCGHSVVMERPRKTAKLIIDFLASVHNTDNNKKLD
Nature of the assay: Inhibition of human ABHD6 expressed in HEK293 cells assessed as remaining enzyme activity by measuring reduction in glycerol production from 1-AG hydrolysis at 1 uM pre-incubated for 30 mins before 1-AG substrate addition and measured 90 mins post substrate addition by fluorescence method. The assay is classed as cell-based. In a few lines: (§2)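 hABHD6-HEK293 lysates pretreated 30 min with DMSO or inhibitor, then given 1-AG (12.5 µM final). Glycerol release was followed kinetically by fluorescence (emission 590 nm). Blanks without lysate were subtracted. IC50 was taken at the 90 min time point by nonlinear fitting of dose–response curves.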

Assay [5] concerns the target T5, Fatty-acid amide hydrolase 1 (Homo sapiens, UniProt O00519).
T5 sequence (O00519 whole entry): T2 sequence (whole entry)
Nature of the assay: Inhibition of human FAAH expressed in COS7 cell membranes pre-incubated for 10 mins before [3H]-AEA substrate addition by liquid scintillation counting. Set-up: species or system COS-7.

Another assay concerns the target T6, Monoglyceride lipase (Homo sapiens, UniProt Q99685).
T6 sequence (Q99685 whole entry): T3 sequence (whole entry)
Nature of the assay: Inhibition of human MAGL expressed in HEK293 cells pre-incubated for 10 mins before 2-AG substrate addition by HPLC method. The assay is classed as cell-based. The note with it: for IC50: read-out: IC50. In a few lines: as §1

Assay [6] addresses T7, Monoacylglycerol lipase ABHD6 (Homo sapiens, UniProt Q9BV23).
T7 sequence (Q9BV23 whole entry): T4 sequence (whole entry)
As to the kind of experiment: Inhibition of human ABHD6 expressed in HEK293 cells assessed as reduction in glycerol production from 1-AG hydrolysis pre-incubated for 30 mins before 1-AG substrate addition and measured 90 mins post substrate addition by fluorescence method. In kind it is cell-based. The essentials:
as §2

Each structure is given as a SMILES string. The source made the active and inactive calls. The rule behind the calls is not given here.

`COc1nn(Cc2cccc3ccccc23)c(=O)o1`: the inhibition result in assay [1] is “inactive”. Moreover, the figures for the inhibition in assay [2] and in assay [3] were 35% and 11%, respectively. In assay [4], the Activity was determined as 64%.

As to `COc1cccc(Cn2nc(OC)oc2=O)c1`, the inhibition entry in assay [1] and in assay [2] was “inactive” each time. The inhibition in assay [3] came out at 6%. In assay [4], the Activity is 70%.

In the case of `COc1nn(Cc2ccc([N+](=O)[O-])cc2)c(=O)o1`, the inhibition result in assay [1] and in assay [4] was “inactive” each time. The inhibition in assay [2] is 18%; in assay [3], 36%.

For `COc1nn(Cc2cccc(OCc3ccccc3)c2)c(=O)o1`, the inhibition result in assay [1] is “inactive”. Moreover, the IC50 in assay [5] (read-out: IC50) is 1510 nM; in assay [5] (read-out: pIC50 (converted)), 1510 nM; at Monoglyceride lipase, 3230 nM. In assay [4], the Activity amounted to 53%.

For `COc1nn(Cc2cccc(-c3ccccc3)c2)c(=O)o1`, the inhibition result in assay [4] is “inactive”.

On to `COc1nn(Cc2cccc(C#N)c2)c(=O)o1`, for which the inhibition result in assay [1] and in assay [2] was “inactive” in each case. This molecule also displayed an inhibition in assay [3] of 23%. Further, in assay [4], the Activity was 63%.

For `COc1nn(Cc2ccccc2Oc2ccccc2)c(=O)o1`, in assay [3], the inhibition result is “inactive”. Besides, the Activity in assay [4] is 60%.

`COc1nn(Cc2ccccc2)c(=O)o1`: the inhibition entry in assay [2] and in assay [3] was “inactive” in each case. Moreover, in assay [4], the Activity was 61%.

For `COc1nn(Cc2ccc3ccccc3c2)c(=O)o1`, the inhibition result in assay [1], in assay [3] and in assay [4] was “inactive” each time. For the same molecule, the IC50 in assay [5] (read-out: IC50) and in assay [5] (read-out: pIC50 (converted)) was 3980 nM in each case.

Regarding `COc1nn(Cc2cccc(Cl)c2)c(=O)o1`, the inhibition entry in assay [1] was “inactive”. The inhibition in assay [2] came out at 37%; in assay [3], 43%. Moreover, in assay [4], the Activity is 52%.

For `COC(=O)c1ccc(Cn2nc(OC)oc2=O)cc1`, the inhibition result in assay [1] and in assay [4] was “inactive” each time. Also, the IC50 in assay [5] (read-out: IC50) and in assay [5] (read-out: pIC50 (converted)) was 6760 nM throughout. The inhibition in assay [3] is 15%.

For the molecule `COc1nn(Cc2cccc(C(F)(F)F)c2)c(=O)o1`, in assay [1], the inhibition result was “inactive”. Moreover, in assay [6], the IC50 was determined as 870 nM. In addition, the inhibition in assay [2] was determined as 12%; in assay [3], 48%.

On to `COc1nn(Cc2ccc(CC(C)C)cc2)c(=O)o1`, for which the inhibition result in assay [4] is “inactive”.

For the molecule `COc1nn(Cc2ccccc2-c2ccccc2)c(=O)o1`, the inhibition entry in assay [1] and in assay [4] was “inactive” throughout. Besides, the values for the inhibition in assay [2] and in assay [3] were 23% and 8%, respectively.

Regarding `COc1nn(Cc2ccc(NC(=O)c3ccccc3)cc2)c(=O)o1`, the inhibition entry in assay [1] is “inactive”. Also, the IC50 was 620 nM in assay [5] (read-out: IC50), 617 nM in assay [5] (read-out: pIC50 (converted)) and 560 nM on Monoglyceride lipase. Besides, the Activity in assay [4] came to 88%.

For `CCOc1nn(Cc2cccc(N)c2)c(=O)o1`, the inhibition result in assay [1] and in assay [4] was “inactive” in each case. Moreover, the inhibition was found to be 10% in assay [2] and 15% in assay [3].

As to `COc1nn(Cc2ccc(C#N)cc2)c(=O)o1`, the inhibition entry in assay [1], in assay [2] and in assay [4] was “inactive” throughout. The molecule also came in with an inhibition in assay [3] of 25%.

`COc1nn(Cc2ccc(OCc3ccccc3)cc2)c(=O)o1`: the inhibition result in assay [1] and in assay [4] was “inactive” throughout. For the same molecule, the IC50 was 410 nM in assay [5] (read-out: IC50), 407 nM in assay [5] (read-out: pIC50 (converted)) and 520 nM at Monoglyceride lipase.

As for `COc1nn(Cc2cccc(NC(=O)c3ccccc3)c2)c(=O)o1`, the inhibition result in assay [1] and in assay [2] was “inactive” in each case. In addition, the inhibition in assay [3] turned out to be 48%. For the same molecule, the Activity in assay [4] was found to be 79%.

As to `COc1nn(Cc2cccc(NC(C)=O)c2)c(=O)o1`, the inhibition entry in assay [1], in assay [2] and in assay [4] was “inactive” throughout. Besides, the inhibition in assay [3] amounted to 12%.

Regarding `COc1nn(Cc2ccccc2NC(=O)c2ccccc2)c(=O)o1`, the inhibition entry in assay [1], in assay [2], in assay [3] and in assay [4] was “inactive” each time.

On to `COc1nn(Cc2ccc(-c3ccccc3)cc2)c(=O)o1`, for which, in assay [4], the inhibition entry is “inactive”.

Regarding `COc1nn([C@@H](C)c2ccc(CC(C)C)cc2)c(=O)o1`, in assay [4], the inhibition entry is “inactive”.

`COc1nn(Cc2ccc(N)cc2)c(=O)o1`: the inhibition result in assay [1] and in assay [4] was “inactive” throughout. In addition, the inhibition in assay [2] was 34%; in assay [3], 23%.

Turning to `COc1nn(Cc2cccc(Oc3ccccc3)c2)c(=O)o1`, the Activity in assay [4] was found to be 70%.

As to `COc1nn(Cc2ccccc2NC(C)=O)c(=O)o1`, the inhibition result in assay [1] and in assay [4] was “inactive” in each case. For the same molecule, the results for the inhibition in assay [2] and in assay [3] were 11% and 3%, respectively.

Consider `COc1nn(Cc2ccc(NC(C)=O)cc2)c(=O)o1`, for which the inhibition result in assay [1] and in assay [4] was “inactive” each time. Moreover, the inhibition in assay [2] was found to be 37%; in assay [3] it was 16%.

On to `COc1nn(Cc2cccc([N+](=O)[O-])c2)c(=O)o1`, for which the inhibition entry in assay [1] is “inactive”. Also, the inhibition was determined as 7% in assay [2] and 32% in assay [3]. For the same molecule, the Activity in assay [4] was 65%.

`COc1nn(Cc2ccccc2N)c(=O)o1`: the inhibition entry in assay [1] and in assay [4] was “inactive” in each case. For the same molecule, the inhibition in assay [2] was found to be 8%; in assay [3] it was 4%.

In turn, `COc1nn(Cc2ccc(Oc3ccccc3)cc2)c(=O)o1` came in with a pIC50 at Monoglyceride lipase (hek293) of 6.4. The Activity in assay [4] is 77%.

For `COc1nn(Cc2ccccc2[N+](=O)[O-])c(=O)o1`, in assay [1], the inhibition result is “inactive”. Also, the figures for the inhibition in assay [2] and in assay [3] were 36% and 43%, respectively. Further, in assay [4], the Activity was 57%.
